Assay results gathered from unrelated publications.
Each line is one published result; the experiments were not run side by side.
Target: Serine/threonine-protein kinase N1 (PKN1, Homo sapiens, UniProt Q16512)

Oc1ccc(-c2nc(-c3ccncc3)c(-c3ccc(F)cc3)[nH]2)cc1
remaining signal (cell-free assay; 0.5 µM): 78.9%

Cn1c2c(c3ccc(Cl)c(Cl)c31)C(C#N)C1(CCOCC1)NC2=O (centres unmarked)
ΔTm (thermal stability, DSF; 10 µM): 0.2 °C

C[C@@]1(Cc2ccc(C#N)cc2)C(=O)N(c2cc(Cl)cc(Cl)c2)c2ncc(C(=O)NC3(c4nc(C5CCC5)no4)CC3)n21
remaining binding (cell-free assay, competition with immobilised ligand; 1 µM): 100%

CN1CCC2(CC1)NC(=O)c1c(c3ccc(Cl)c(Cl)c3n1C)C2C#N (racemic)
ΔTm (thermal stability, DSF; 10 µM): 1 °C

CCCS(=O)(=O)Nc1ccc(F)c(C(=O)c2c[nH]c3ncc(-c4ccc(Cl)cc4)cc23)c1F
inhibition (enzyme activity, inhibitor; 1 µM): < 10%

Cn1c2c(c3ccc(Cl)c(Cl)c31)C(C#N)C1(CCCC1)NC2=O (centres unmarked)
ΔTm (thermal stability, DSF; 10 µM): -0.5 °C

COc1cc(-c2cc(-c3ccc(N4CCNCC4)cc3)cnc2C)cc(OC)c1OC
inhibition (enzyme activity, inhibitor; 1 µM): 6%

Cc1sc(C(=O)NC2COC2)cc1-n1cc(NC(=O)Nc2c(F)cccc2Cl)cn1
remaining activity (enzyme activity, inhibitor; 10 µM): 76.8%

O=C(NCc1ncc(C(F)(F)F)cc1Cl)c1ccc2c(c1)C1(CCS(=O)(=O)CC1)[C@@H](C1CC1)N2S(=O)(=O)c1ccc(F)cc1
remaining binding (cell-free assay, competition with immobilised ligand; 1 µM): 100%

Cn1cncc1C1=CN(c2ncnc3[nH]cnc23)CCS1
inhibition (enzyme activity, inhibitor, radiometric; 50 nM): 18.8%

CC(=O)c1c(C)c2cnc(Nc3ccc(N4CCNCC4)cn3)nc2n(C2CCCC2)c1=O.Cl
activity vs control (enzyme activity, inhibitor; 1 µM): 96%

CS(=O)(=O)Nc1cccc(-c2csc(NC(=O)CSc3nc4nccnc4c(=O)n3CCc3ccccc3)n2)c1
inhibition (enzyme activity, inhibitor; 10 µM): -5%

CN(C)C1CCN(CC#Cc2nn(C3CCCC3)c3nc(NCc4ccccc4)ncc23)C1 (centres unmarked)
inhibition (enzyme activity, inhibitor, FRET; 1 µM): 1%

O=C(Nc1cnn2ccc(N3CCC[C@@H]3c3cc(F)ccc3F)nc12)N1CC[C@H](O)C1
activity vs control (enzyme activity, inhibitor; 1 µM): 94%

O=C(NC[C@@H]1[C@H]2CN(C(=O)OCc3cc(C(F)(F)F)cc(C(F)(F)F)c3)C[C@@H]12)c1ccc2[nH]nnc2c1
remaining binding (cell-free assay, competition with immobilised ligand; 1 µM): 100%

C#Cc1cccc(Nc2ncnc3cc(OCCOC)c(OCCOC)cc23)c1
remaining signal (cell-free assay; 0.5 µM): 108%

Cn1c2c(Cl)c(Cl)ccc2c2cc[nH]c(=O)c21
ΔTm (thermal stability, DSF; 10 µM): 0.9 °C

c1ccc(CNc2nc(N3CCOc4ccccc43)nc3c2CCCC3)cc1
inhibition (target engagement in cells, inhibitor, chemoproteomics; 20 mM): 1.6%

Cc1c[nH]c2nc(Nc3ccc(N4CCN(C)CC4)c(F)c3)nc(-c3cccc(CC#N)c3)c12
activity vs control (enzyme activity, inhibitor; 1 µM): 19%

Cc1ccc(C(=O)Nc2ccc(CN3CCN(C)CC3)c(C(F)(F)F)c2)cc1C#Cc1cnc2cccnn12
remaining activity (enzyme activity, inhibitor; 23.5 nM): 100%

Cl.Cl.O=C(NCCCNc1nc(Nc2cccc(CN3CCOCC3)c2)ncc1C1CC1)C1CCC1
activity vs control (enzyme activity, inhibitor; 1 µM): 52%

COc1cc2c(Nc3ccc(Br)cc3F)ncnc2cc1OCC1CCN(C)CC1
remaining signal (cell-free assay; 0.5 µM): 103%

Cc1c[nH]c2nccc(Oc3c(F)cc(Nc4cc(Cl)nc(N)n4)cc3F)c12
remaining binding (cell-free assay, competition with immobilised ligand; 0.1 µM): 72%

COc1ccc(-c2cc3nccn3c(Nc3ncccc3C(N)=O)n2)cc1OC.Cl
activity vs control (enzyme activity, inhibitor; 1 µM): 50%

COc1cc(-c2cn(C3CCc4c(F)cccc4N(CC(F)(F)F)C3=O)nn2)ccc1-n1cnc(C)c1 (centres unmarked)
remaining binding (cell-free assay, competition with immobilised ligand; 1 µM): 96%

CC(C)NC[C@@H](C(=O)N1CCN(c2ncnc3c2[C@H](C)C[C@H]3O)CC1)c1ccc(Cl)cc1
activity vs control (enzyme activity, inhibitor; 1 µM): 1%

CCCOc1ccc([C@H]2[C@H](C(=O)O)[C@@H](c3ccc4c(c3)OCO4)CN2CC(=O)Nc2c(CC)cccc2CC)cc1
remaining binding (cell-free assay, competition with immobilised ligand; 1 µM): 87%

N#CCCc1ccc2c(c1)-c1[nH]c3ccc([N+](=O)[O-])cc3c1CC(=O)N2
remaining signal (cell-free assay; 0.5 µM): 78%

CC(C)(C)c1nc2c(s1)c1nc(N)ncc1c1ccc(NS(=O)(=O)c3c(F)cccc3F)c(F)c12
remaining activity (enzyme activity, inhibitor, radiometric; 1 µM): 102%

O=S(=O)(c1cccc2cnccc12)N1CCCNCC1
remaining signal (cell-free assay; 0.5 µM): 40.5%

Cc1c(NC(=O)c2cc3c(s2)CCCC3)cccc1-c1cn(C)c(=O)c(Nc2ccc([C@@H]3C(=O)N(C)CCN3C)cc2)n1
activity vs control (enzyme activity, inhibitor; 1 µM): 76%

COc1cc2ncnc(Nc3ccc(Oc4ccccc4)c(C)c3C)c2cc1OC
inhibition (enzyme activity, inhibitor; 1 µM): 4%

CC/C(=N\NC(=O)NCc1cccc(O)c1)c1ccc(O)c(C)c1O
inhibition (enzyme activity, inhibitor; 0.1 µM): 29.1%

CN(C(=O)c1ccccc1)c1cc(N(C)c2ccc3c(c2)CCc2ccc(C(=O)NCCN4CCOCC4)cc2C3=O)ccc1F
remaining binding (cell-free assay, competition with immobilised ligand; 1 µM): 100%

CCCCNc1ncc2c(-c3ccc(F)cc3)nn(C[C@H]3CC[C@H](N)CC3)c2n1
inhibition (target engagement in cells, inhibitor, chemoproteomics; 20 mM): -43.3%

Cl.OC1CCC(Nc2ncc3nc(Nc4c(F)cc(F)cc4F)n(C4CCOC4)c3n2)CC1 (centres unmarked)
activity vs control (enzyme activity, inhibitor; 1 µM): 98%

CS(=O)(=O)N1CCCC(NC(=O)[C@H](CCC2CCCCC2)NC(=O)c2ccc(CNc3ncnc4c3nnn4-c3ccccc3)cc2)C1 (some centres unmarked)
remaining binding (cell-free assay, competition with immobilised ligand; 0.1 µM): 98%

COc1cc(Cl)c(C(=O)N[C@@H](CN[C@H]2CC[C@@H](N)CC2)Cc2ccc(C#N)cc2)cc1-c1ccc(CN[C@H](C)c2ccc(C)cc2)o1
remaining activity (enzyme activity, inhibitor; 1 µM): 108%
